Source: PubChem (Broad Institute)
In the library only some 1.7% were active in any assay of this set; here they are far more common.
CAL PDZ FP-1 = untagged CAL PDZ binding inhibitors, primary screen, biochemical, fluorescence polarization, HTS; purified CAL PDZ, TMR-peptide fluorescence polarization, 1 h; 300,000 compounds, 0.92% hits; Golgi-associated PDZ and coiled-coil motif-containing protein (Homo sapiens), Q9HD26; inhibition, % at 24.9 µM;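 active = mean inhibition of at least 30% with at least half of replicates also reaching 30%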;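 note: 0% = DMSO neutral control and 100% = excess unlabeled competitor peptide PRC23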
CAL PDZ FP-2 = CAL PDZ peptide-binding inhibitors, primary screen, biochemical, fluorescence polarization, Cer-tagged CAL PDZ, HTS. purified CAL PDZ, TMR-peptide fluorescence polarization, 1 h. inhibition, % at 20 µM. 330,000 compounds, 0.02% hits;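 active = highest replicate inhibition of at least 40%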;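 note: plate controls were DMSO neutral control wells for no effect and unlabeled competitor peptide control wells for full effect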
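Test system: tagged CAL PDZ domain / Buffer or medium: sodium phosphate/NaCl buffer pH 7.4 with TCEP, IgG, Thesit / Reagent: TMR-labelled reporter peptide T*-PRC34 bound in PDZ groove / Compound dosing: single point, 20 µM / Schedule: 1 h incubation at room temperature before polarization reading / Technique: fluorescence polarization (mP) / Benchmarks: unlabelled peptide, DMSO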
ARNT-TACC3 inh = disruptors of ARNT/TACC3 protein interaction, primary screen, biochemical, AlphaScreen, single concentration; Transforming acidic coiled-coil-containing protein 3 (Homo sapiens), Q9Y6A5; AlphaScreen His-ARNT PAS-B/GST-TACC3 binding, luminescence; TACC3 fragment carries E629A point mutation; inhibition, % at 9.99 µM; 390,000 compounds, 0.66% hits;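 active = mean inhibition of replicates at least 50% and at least half of replicates each reaching 50%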;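 note: 0% = complete ARNT plus TACC3 wells and 100% = ARNT alone without TACC3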
miR122 inh = miR-122 Renilla sensor signal increase in Huh7, primary screen, miR-122 inhibitor project, cell-based, single point, plate reader; AID 602342, 2012; Huh7 miR-122 Renilla luciferase sensor, 48 h; neutral wells = 0, positive control = 100; 340,000 compounds, 0.3% hits; activation (reporter increase), % at 12.5 µM;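 active = mean replicate activation score at least 90 and every replicate individually at or above 90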;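 note: higher luciferase means less miR-122 activity so hits act as miR-122 inhibitors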
PGC1a acetyl inh = inhibitors of PGC1a acetylation signal, primary screen, cell-based, U2OS, AlphaScreen, inhibitor mode; AlphaScreen anti-acetyl-lysine; with virally co-expressed GCN5 acetyltransferase; inhibition, % at 15.6 µM; 350,000 compounds, 0.17% hits;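 active = every replicate shows inhibition of at least 40%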;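 note: 0% = neutral control wells and 100% = positive control wells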
F508del corr = F508del CFTR correction, initial screen, CFBE line, single point; CFBE cells, YFP halide quenching; stimulated with forskolin plus potentiator P3; % fluorescence drop versus neutral controls; 350,000 compounds, 0.36% hits; AID 720511, 2013; activity (quench increase), % at 7.58 µM;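 active = mean added fluorescence quench of at least 8% versus neutral control, with both replicates also reaching 8%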;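 note: cells transiently co-express mutant CFTR-F508del with the halide-sensitive YFP; corrector assay measuring rescue of mutant channel to the surface after 24 h compound exposure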
An asterisk follows results filed as active; [ ] = remark or other dose.

How did CCn1c(SCC(=O)N2CCCC(C)C2)nc2c1c(=O)n(C)c(=O)n2C (stereo not given) do in these assays?
CAL PDZ FP-1: active; CAL PDZ FP-2: -1; ARNT-TACC3 inh: 0; F508del corr: 0

Results for C[C@H](CO)N1C[C@H](C)[C@@H](CN(C)C(=O)Nc2cccc3ccccc23)Oc2ccc(NS(C)(=O)=O)cc2CC1=O ?
PGC1a acetyl inh: 4; F508del corr: -5

What do the screens show for `C[C@H](CO)N1C[C@H](C)[C@@H](CN(C)S(=O)(=O)c2ccc(Cl)cc2)Oc2ccc(NS(=O)(=O)c3ccc(F)cc3)cc2CC1=O`?
ARNT-TACC3 inh: -3; miR122 inh: -1[16.7 µM]; PGC1a acetyl inh: -20; F508del corr: 1

Results for C[C@H]1CN([C@@H](C)CO)C(=O)c2cc(NC(=O)Nc3ccc(F)cc3)ccc2O[C@@H]1CN(C)CC1CC1 ?
PGC1a acetyl inh: 8; F508del corr: -1

Results for O=C(O)CSCC(=O)N(Cc1ccccc1)c1nc(-c2ccccc2)c(-c2ccccc2)s1 ?
CAL PDZ FP-1: 44*; CAL PDZ FP-2: -1; ARNT-TACC3 inh: 0; miR122 inh: -4; F508del corr: -2

What do the screens show for `N#C/C(=C(/O)c1ccccc1F)c1nc2cc(C(F)(F)F)ccc2s1`?
CAL PDZ FP-1: -1; CAL PDZ FP-2: 1; ARNT-TACC3 inh: -3; F508del corr: 1

Results for C[C@H](NC(=O)N1CCn2c1nc1ccccc12)C(=O)N1CCCCC1 ?
CAL PDZ FP-1: 42*; CAL PDZ FP-2: 0; ARNT-TACC3 inh: 3; miR122 inh: -7; PGC1a acetyl inh: -12; F508del corr: 0

What do the screens show for `COc1ccc(C#Cc2ccc3c(c2)O[C@H](CN(C)C(=O)CN2CCOCC2)[C@H](C)CN([C@@H](C)CO)S3(=O)=O)cc1`?
ARNT-TACC3 inh: -10; miR122 inh: -54[16.7 µM]; PGC1a acetyl inh: -9; F508del corr: -1

Results for CC(C)C[C@@H](COCc1ccc(C(F)(F)F)cc1)N1CCN(C(=O)c2ccc(C(F)(F)F)cc2)CCC1=O ?
F508del corr: 9.6*

What do the screens show for `CN(C)c1ncc(S(=O)(=O)c2ccccc2)c(N)n1`?
CAL PDZ FP-1: -1; CAL PDZ FP-2: 0; ARNT-TACC3 inh: -3; miR122 inh: -5; PGC1a acetyl inh: -9; F508del corr: -1

How did CCCNC(=O)N1[C@H](C#N)[C@@H](c2ccccc2-c2ccccc2)[C@@H]1CO do in these assays?
PGC1a acetyl inh: 7; F508del corr: 0

How did Cc1cc(OCC(=O)NCc2ccccn2)c2c(C)cc(=O)oc2c1 do in these assays?
CAL PDZ FP-1: 47*; CAL PDZ FP-2: 0; ARNT-TACC3 inh: 20; miR122 inh: 0; PGC1a acetyl inh: 8; F508del corr: 0

How did COc1ccccc1NC(=O)N[C@@H]1CC[C@H](CC(=O)NCc2ccc(Cl)c(Cl)c2)O[C@H]1CO do in these assays?
ARNT-TACC3 inh: 22; PGC1a acetyl inh: 2; F508del corr: 0

How did C[C@@H]1CN([C@@H](C)CO)C(=O)c2cccc(NS(=O)(=O)c3ccc(Cl)cc3)c2O[C@@H]1CN(C)Cc1ccc(C(=O)Nc2ccccc2N)cc1 do in these assays?
ARNT-TACC3 inh: 0; miR122 inh: 129*[16.7 µM]; PGC1a acetyl inh: 3; F508del corr: 4

How did COc1ccc(-n2nnc3c(=O)n(CC(=O)N4CCCc5ccccc54)cnc32)cc1 do in these assays?
CAL PDZ FP-1: -8; CAL PDZ FP-2: -1; ARNT-TACC3 inh: -1; F508del corr: -1

What do the screens show for `Cc1cc2c(cc1S(=O)(=O)Nc1ccc(F)cc1)n(C)c(=O)c(=O)n2C`?
CAL PDZ FP-2: -1; ARNT-TACC3 inh: 28; miR122 inh: 19; PGC1a acetyl inh: 13; F508del corr: 11*

How did COCC(=O)N1C[C@H]2[C@@H](c3ccccc31)[C@@H](CO)N2Cc1ccc(OC)cc1 do in these assays?
ARNT-TACC3 inh: -5; miR122 inh: 3[16.7 µM]; PGC1a acetyl inh: 5; F508del corr: 6

What do the screens show for `CCOC(=O)c1cnc(-n2nc(C)cc2C)nc1N1CCOCC1`?
CAL PDZ FP-2: -1; ARNT-TACC3 inh: 50*; miR122 inh: 11; PGC1a acetyl inh: -2

Results for Cn1nc(C(=O)NNC(=O)CCOc2ccc(C(C)(C)C)cc2)c2ccccc2c1=O ?
CAL PDZ FP-2: 0; ARNT-TACC3 inh: -3; miR122 inh: 60; PGC1a acetyl inh: -2; F508del corr: 10*

Results for Cc1noc(C)c1NC(=O)Nc1ccc2c(c1)CC(=O)N([C@H](C)CO)C[C@H](C)[C@H](CN(C)S(=O)(=O)c1cn(C)cn1)O2 ?
ARNT-TACC3 inh: 1; miR122 inh: -2[16.7 µM]; PGC1a acetyl inh: 0; F508del corr: 1

What do the screens show for `C[C@H](O)C#Cc1ccc2c(c1)O[C@@H](CN(C)Cc1ccccc1)[C@@H](C)CN([C@@H](C)CO)S2(=O)=O`?
ARNT-TACC3 inh: -4; miR122 inh: -7[16.7 µM]; PGC1a acetyl inh: -1; F508del corr: 0

How did Cc1ccc(S(=O)(=O)Nc2ccc3c(c2)C(=O)N([C@H](C)CO)C[C@@H](C)[C@H](CN(C)S(=O)(=O)c2cn(C)cn2)O3)cc1 do in these assays?
ARNT-TACC3 inh: -13; miR122 inh: -1[16.7 µM]; PGC1a acetyl inh: -3; F508del corr: -2

Results for CC#CC[N+](C)(CC#CC)CC(=O)c1ccccc1 ?
CAL PDZ FP-1: 58*; CAL PDZ FP-2: 1; ARNT-TACC3 inh: -2; F508del corr: 1

Results for O=C(OCCN=C1NS(=O)(=O)c2ccccc21)c1ccccc1 ?
CAL PDZ FP-1: -4; CAL PDZ FP-2: -1; ARNT-TACC3 inh: 0; miR122 inh: 215*; PGC1a acetyl inh: -3
